In ChEMBL document CHEMBL1275480, “Role of global regulators and nucleotide metabolism in antibiotic tolerance in Escherichia coli” (2008):

How the values were obtained:
[1] = test system: Escherichia coli; assay: Antimicrobial activity against Escherichia coli K-12 BW-25113 assessed as survival rate at 10 ug/ml after 6 hrs by time kill analysis
[2] = test system: Escherichia coli; assay: Antimicrobial activity against surA deficient Escherichia coli K-12 BW-25113 assessed as survival rate at 10 ug/ml after 6 hrs by time kill analysis
[3] = test system: Escherichia coli; assay: Antimicrobial activity against apaH deficient Escherichia coli K-12 BW-25113 assessed as survival rate at 10 ug/ml after 6 hrs by time kill analysis
[4] = test system: Escherichia coli; assay: Antimicrobial activity against dnaK deficient Escherichia coli K-12 BW-25113 assessed as decrease in persistence at 100 ug/ml after 3 hrs by time kill analysis; format: functional, K-12 BW25113
How it was run: (§1)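 Keio single-gene deletion strains of E. coli K-12 BW25113 and the parent strain. Cultures: 1 ml LB overnight at 37°C with aeration, then diluted 1:100 into MOPS minimal medium (0.1% succinate, 0.05% Casamino Acids) and grown 5 h to exponential phase (~2 × 10^8 CFU/ml). Challenged 3 h with ciprofloxacin 1 μg/ml, streptomycin 10 μg/ml or ampicillin 100 μg/ml. Samples taken before and after, diluted, spot-plated on LB agar for CFU. Triplicate, standard deviations.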

[5] = test system: Escherichia coli; assay: Antimicrobial activity against dnaJ deficient Escherichia coli K-12 BW-25113 assessed as decrease in persistence at 100 ug/ml after 3 hrs by time kill analysis; format: functional, K-12 BW25113
How it was run: as §1

[6] = test system: Escherichia coli; assay: Antimicrobial activity against ygfA deficient Escherichia coli K-12 BW-25113 assessed as decrease in persistence at 100 ug/ml after 3 hrs by time kill analysis; format: functional, K-12 BW25113
How it was run: as §1

[7] = test system: Escherichia coli; assay: Antimicrobial activity against dksA deficient Escherichia coli K-12 BW-25113 assessed as decrease in persistence at 100 ug/ml after 3 hrs by time kill analysis; format: functional, K-12 BW25113
How it was run: as §1

[8] = test system: Escherichia coli; assay: Antimicrobial activity against dksA deficient Escherichia coli K-12 BW-25113 assessed as decrease in persistence at 10 ug/ml after 3 hrs by time kill analysis relative to wild type; format: functional, K-12 BW25113
How it was run: as §1

[9] = test system: Escherichia coli; assay: Antimicrobial activity against dnaK deficient Escherichia coli K-12 BW-25113 assessed as decrease in persistence at 10 ug/ml after 3 hrs by time kill analysis; format: functional, K-12 BW25113
How it was run: as §1

[10] = test system: Escherichia coli; assay: Antimicrobial activity against dnaJ deficient Escherichia coli K-12 BW-25113 assessed as decrease in persistence at 10 ug/ml after 3 hrs by time kill analysis; format: functional, K-12 BW25113
How it was run: as §1

[11] = test system: Escherichia coli; assay: Antimicrobial activity against yigB deficient Escherichia coli K-12 BW-25113 assessed as decrease in persistence at 10 ug/ml after 3 hrs by time kill analysis relative to wild type; format: functional, K-12 BW25113
How it was run: as §1

[12] = test system: Escherichia coli; assay: Antimicrobial activity against ygfA deficient Escherichia coli K-12 BW-25113 assessed as decrease in persistence at 10 ug/ml after 3 hrs by time kill analysis relative to wild type; format: functional, K-12 BW25113
How it was run: as §1

CC1COc2c(N3CCN(C)CC3)c(F)cc3c(=O)c(C(=O)O)cn1c23 (configuration not stated) [OFLOXACIN]
Activity [1]: 1.3%
Activity [2]: 3.3%
Activity [3]: 1.7%

CC1(C)S[C@@H]2[C@H](NC(=O)[C@H](N)c3ccccc3)C(=O)N2[C@H]1C(=O)O [AMPICILLIN]
fold change (FC) [4]: 13
fold change (FC) [5]: 46
fold change (FC) [6]: 82
fold change (FC) [7]: 40

CN[C@@H]1[C@H](O[C@H]2[C@H](O[C@H]3[C@H](O)[C@@H](O)[C@H](N=C(N)N)[C@@H](O)[C@@H]3N=C(N)N)O[C@@H](C)[C@]2(O)C=O)O[C@@H](CO)[C@H](O)[C@H]1O [STREPTOMYCIN]
fold change (FC) [8]: 6
fold change (FC) [9]: 66
fold change (FC) [10]: 87
fold change (FC) [11]: 10
fold change (FC) [12]: 3
